The source of these data is ChEMBL document CHEMBL1149879, “Ten-membered lactones from Phomopsis sp., an endophytic fungus of Azadirachta indica” (2008).

In brackets after ≈: the same amount, converted by molar mass. Some results are limits rather than exact numbers.

Format in all cases: functional
The subject of test [1] is Fusarium avenaceum. Briefly: Antifungal activity against Fusarium avenaceum YM3065 after 72 hrs by disk diffusion method. The gist of the method: (§1)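 Paper-disk diffusion. Fungi grown on PDA at 28 °C; spores mixed into melted PDA at 1 × 10^6 spores/mL and poured into plates. Compounds in 50% aqueous DMSO, serially double diluted from 500 to 15.63 µg/mL, loaded onto sterile 6 mm paper disks. Dried disks placed on agar, incubated 28 °C for 72 h, inhibition zones then measured.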

Test [2] deals with Ophiostoma minus. Briefly: Antifungal activity against Ophiostoma minus YM3429 after 72 hrs by disk diffusion method. The gist of the method: as §1
In test [3] the test system is Botrytis cinerea. Description: Antifungal activity against Botrytis cinerea YM3061 after 72 hrs by disk diffusion method. An outline of the steps:
as §1
A general note: Agar diffusion results depend on both activity and mobility in agar.

Test [4] concerns Fusarium verticillioides. Briefly: Antifungal activity against Fusarium moniliforme YM3067 after 72 hrs by disk diffusion method. The gist of the method:
as §1

The test system of test [5] is Aspergillus niger. Briefly: Antifungal activity against Aspergillus niger YM3029 after 72 hrs by disk diffusion method. An outline of the steps:
as §1

In test [6] the test system is Bipolaris maydis. Briefly: Antifungal activity against Helminthosporium maydis YM3076 after 72 hrs by disk diffusion method. The gist of the method:
as §1

Test [7] deals with Talaromyces islandicus. Description: Antifungal activity against Penicillium islandicum YM3104 after 72 hrs by disk diffusion method. An outline of the steps: as §1

On to NYSTATIN, for which the minimum inhibitory concentration (MIC) was found to be 62.5 µg/mL in test [1]; 31.2 µg/mL in test [2]; 31.2 µg/mL in test [3]; 62.5 µg/mL in test [4]; 15.6 µg/mL in test [5]; 31.2 µg/mL in test [6]. In test [7], this molecule showed an MIC of 15.6 µg/mL.

As to `CC(=O)O[C@H]1/C=C/[C@@H]2O[C@@H]2C(=O)O[C@H](C)C[C@H]1O` [7ALPHA-ACETOXYMULTIPLOLIDE A], the MIC was over 500 µg/mL in test [1]; over 500 µg/mL in test [2]; over 500 µg/mL in test [3]; over 500 µg/mL in test [4]; 125 µg/mL (≈ 488 µM) in test [5]; over 500 µg/mL in test [6]. The MIC in test [7] is over 500 µg/mL.

On to `C[C@@H]1C[C@@H](O)[C@@H](O)/C=C/[C@@H]2O[C@@H]2C(=O)O1` [MULTIPLOLIDE A], for which the MIC in test [1] was over 500 µg/mL; in test [2], over 500 µg/mL; in test [3], over 500 µg/mL; in test [4], over 500 µg/mL; in test [5], 250 µg/mL (≈ 1170 µM); in test [6], 500 µg/mL (≈ 2330 µM). The same molecule returned a minimal inhibitory concentration (MIC) in test [7] of 250 µg/mL (≈ 1170 µM).

As to `CC(=O)O[C@@H]1C[C@@H](C)OC(=O)CC[C@H](O)CC1=O`, the MIC was over 500 µg/mL in test [1]; over 500 µg/mL in test [2]; 250 µg/mL (≈ 968 µM) in test [3]; over 500 µg/mL in test [4]; 125 µg/mL (≈ 484 µM) in test [5]; 500 µg/mL (≈ 1940 µM) in test [6]. Also, in test [7], the MIC came to 250 µg/mL (≈ 968 µM).

For `CC(=O)O[C@@H]1C[C@@H](C)OC(=O)[C@H]2O[C@H]2/C=C/[C@@H]1O` [8ALPHA-ACETOXYMULTIPLOLIDE A], the minimal inhibitory concentration (MIC) in test [1] is over 500 µg/mL; in test [2], 31.2 µg/mL (≈ 122 µM); in test [3] it was 62.5 µg/mL (≈ 244 µM); in test [4] it was 500 µg/mL (≈ 1950 µM); in test [5], 125 µg/mL (≈ 488 µM); in test [6], 500 µg/mL (≈ 1950 µM). Also, the MIC in test [7] came out at 250 µg/mL (≈ 976 µM).

For the molecule `C[C@@H]1C[C@@H](O)[C@@H](O)/C=C/C=C\C(=O)O1`, the MIC is over 500 µg/mL in test [1]; over 500 µg/mL in test [2]; 500 µg/mL (≈ 2520 µM) in test [3]; over 500 µg/mL in test [4]; 125 µg/mL (≈ 631 µM) in test [5]; 500 µg/mL (≈ 2520 µM) in test [6]. Also, the MIC in test [7] is over 500 µg/mL.

What is called MIC is the lowest concentration that inhibits growth of the organism. Read a low MIC as inhibition by little substance.
